Source: PubChem BioAssay
TbMetRS inhib: blocks T. brucei methionyl-tRNA synthetase activity; purified T. brucei MetRS, ATP depletion, Kinase-Glo luminescence; hit rate 0.4% among 360,000; inhibition, % at 11.9 µM; AID 624268;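 active = inhibition above a per-plate cutoff of the control wells' mean inhibition plus 3 SD, cut at about 5.5% in these data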;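 also: 0% = DMSO wells median and 100% = median of wells with control inhibitor compound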
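Material – parasite MetRS enzyme · Medium – HEPES-MgCl2-KCl buffer plus DTT, spermine, BSA, pyrophosphatase · Reagent – ATP, methionine and E. coli bulk tRNA substrates · Times – 15 min enzyme-compound preincubation, 2 h reaction, 10 min detection, 25 °C · Measured by – luminescence of leftover ATP · Evaluation – percent inhibition relative to median high and low control wells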
EBV gp42 block: blocks Epstein-Barr virus glycoprotein 42 binding; Q1HVG2; Fluorescence polarization binding assay, mP read-out; inhibition, % (tested at 21.74 µM); hit rate 0.42% among 220,000; AID 1085; in the data active = inhibition above about 50%
Target sequence (Q1HVG2 whole entry, looked up): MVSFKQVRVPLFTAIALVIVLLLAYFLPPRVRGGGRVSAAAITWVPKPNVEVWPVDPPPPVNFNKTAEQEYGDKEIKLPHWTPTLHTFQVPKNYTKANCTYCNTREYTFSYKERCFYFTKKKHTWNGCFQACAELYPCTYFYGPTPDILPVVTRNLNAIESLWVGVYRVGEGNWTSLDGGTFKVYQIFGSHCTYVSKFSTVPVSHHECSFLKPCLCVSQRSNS
GRIN3A LBD mod: modulates the human NR3A ligand-binding domain; hit rate 2.5% among 340,000; NR3A LBD differential scanning fluorimetry, Tm shift; 0% = protein alone, 100% = glycine-bound protein; Tm shift relative to glycine control, % at 25 µM; AID 1259313;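 active = melting temperature shift of at least 10% of the positive control shift, at one fixed dose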
MPTP inh: permeability transition pore inhibition. isolated mouse mitochondria, Ca2+ swelling absorbance, 30 min. inhibition, % at 10 µM. hit rate 1.4% among 360,000. AID 602449;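 active = inhibition of 50% or more, scaled per plate between neutral and stimulator controls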;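 also: 0% = DMSO wells given calcium and 100% = 1 mM EGTA wells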
WT yeast gro inh: growth inhibition of WT yeast, mitochondrial fusion screen | mitochondrial fusion phenotypic screen, WT strain | inhibition, % at 10 µM | hit rate 2.1% among 190,000 | AID 1362; in the data active = inhibition above about 58%; tested in S. cerevisiae
CHOP inhibitor: inhibitors of CHOP induction in ER stress response | CHO-K1 CHOP-promoter luciferase, tunicamycin-induced, 15-18 h | inhibition, % at 10 µM | hit rate 3.8% among 220,000;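 active = compounds that reduced the stress-induced luciferase reporter signal by more than about 70% of percent inhibition, limit read from the data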;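 also: 0% = tunicamycin plus vehicle and 100% = wells without tunicamycin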
* hit, by the source's call; i = inactive; . = no result shown. The list is not random: actives were taken first. Their share in the collection is about 6.4%.

SMILES	TbMetRS inhib	EBV gp42 block	GRIN3A LBD mod	MPTP inh	WT yeast gro inh	CHOP inhibitor
NC(=O)C1CCN(C(=O)CCCCCn2c(=O)[nH]c3ccsc3c2=O)CC1	-1	-18	1	-1	2	-17
COc1ccc(C)cc1NC(=O)CN1CCN(CC(=O)Nc2ccccc2F)CC1	-1	-2	-1	0	11	79*
CCN(CC)S(=O)(=O)c1ccc(N/N=C/c2ccc(O)cc2O)nc1	1	9	24*	2	-9	83*
CCCn1nnnc1SCC(=O)c1ccc2c(c1)OCCO2	0	-8	-12	2	10	85*
O=C(COC(=O)CCSc1ccccc1)Nc1ccc(F)cc1Cl	0	3	1	2	7	61
Cc1cccc(N=N/C(=C\O)C(=O)c2ccc(Br)cc2)c1	0	-12	0	-2	96*	-34
CCOC(=O)c1cnc(SC)nc1Oc1cccc(NC(=O)c2ccc(C)cc2)c1	0	4	17*	2	-4	12
CC(=O)c1cccc(NC(=O)CSCc2ccc(Br)cc2)c1	1	-12	23*	-17	-4	13
CCOC(=O)c1c(C)oc2c1c(C=NCc1ccccn1)c(O)c1ccccc12	0	3	-2	2	5	82*
O=c1[nH]c2c(s1)C=Nc1ccccc1N2	0	119*	-15	4	1	17
Cc1nc2cc(C(=O)OCC(=O)NC34CC5CC(CC(C5)C3)C4)ccc2n1-c1ccccc1	-1	-41	-8	4	59*	49
Cc1cc(C)c([N+](=O)[O-])cc1NC(=O)CCSc1ccccc1Cl	-1	0	-2	49	-9	68
COc1ccc(/C=C2\CC/C(=C\c3ccc(OC)c(OC)c3)C2=O)cc1OC	-1	-6	16*	-21	24	31
CCOc1ccc(N2C(=O)CC(SCc3nc4ccccc4[nH]3)C2=O)cc1 (stereo not drawn)	2	-11	0	-2	7	-5
COc1ccc(NC(=O)N(C)C[C@H]2Oc3c(NC(=O)Nc4ccc(C(F)(F)F)cc4)cccc3C(=O)N([C@H](C)CO)C[C@@H]2C)cc1	-1	.	16*	0	.	.
COc1ccc([N+](=O)[O-])c(OC)c1C(=O)NC(=O)Nc1c(F)c(F)c(F)c(F)c1F	-1	.	-1	0	.	.
COc1cc(NC(=O)c2ccc3c(c2)OCCO3)ccc1NC(=O)c1ccccc1Cl	0	.	29*	1	.	.
Cc1nnc(SCC(=O)Nc2nnc(-c3ccccc3)o2)s1	0	.	-1	-2	.	.
O=c1[nH]c(Cc2ccccc2)nc2scc(-c3ccccc3)c12	-1	-2	2	-2	-1	80*
CC(C)OCCCNC(=O)c1ccncc1	0	-6	2	0	9	-5
Nc1nn(-c2ccccc2)c(N)c1N=Nc1cccc(F)c1	0	-11	11*	3	.	-19
FC(F)(F)c1cnc(COc2ccc(Cl)cc2Cl)c(Cl)c1	0	-8	15*	1	.	56
CC1OC(OC2C(OC3C(O[C@H]4CC[C@]5(C)C6C=C[C@]78OC[C@@]9(CC[C@@H](C)[C@H](C)C97)[C@H](O)C[C@@]8(C)[C@]6(C)CC[C@H]5C4(C)C)OC(C)C(O)C3O)OC(CO)C(O)C2O)C(O)C(O)C1O (stereo partly drawn)	.	3	.	.	.	101*
O=[N+]([O-])c1cccc(C=NNc2ccccc2)c1	0	.	34*	4	.	.
COC(=O)C(NNc1ccccc1)(NC(=O)c1ccc(F)cc1)C(F)(F)F (stereo not drawn)	0	-18	3	2	-3	25
SMILES	TbMetRS inhib	EBV gp42 block	GRIN3A LBD mod	MPTP inh	WT yeast gro inh	CHOP inhibitor
Cc1cc2oc3c(c(=O)c2cc1C)C(c1cccc(Br)c1)N(Cc1ccco1)C3=O (stereo not drawn)	0	-16	3	-1	19	-5
CC1(C)CC(=O)C2=C(C1)NC(SCC(=O)Nc1ccccc1)=C(C#N)C21CCCCC1	0	-7	12*	5	11	35
NC(=O)CC(NC(=O)Cc1cccc2ccccc12)c1ccc(N2CCCCCCC2)c([N+](=O)[O-])c1 (stereo not drawn)	0	.	-10	1	.	.
Cc1ccc(Nc2ccc(C(=O)O)cc2N)cc1	.	-7	-2	.	73*	-15
CC1(C(=O)O)CCC(C(=O)Nc2ccccc2)C1(C)C (stereo not drawn)	-1	-19	0	0	-1	14
CCOC(=O)N1CC=C2C(C#N)=C(N)C(C#N)(C#N)[C@H](c3ccccc3OCC)[C@H]2C1	-1	-10	-2	-3	-14	74*
Cc1c(Cl)cccc1NC(=O)CCN1C(=O)C2CC=CCC2C1=O (stereo not drawn)	0	.	11*	-1	.	.
O=C(O)c1ccccc1NS(=O)(=O)c1ccc(N/N=C/c2cccc(O)c2O)c([N+](=O)[O-])c1	0	.	32*	2	.	.
CCN=C1SC(CC(=O)NC(C)C)C(=O)N1CC (stereo not drawn)	0	-6	-1	0	5	24
Cc1c(CN(C)C)c2c(n1Cc1ccccc1)C(=O)c1ccc(Br)cc1-2	-1	-12	0	-6	82*	69
S=c1[nH]nc(-c2cc(-c3ccccc3)n[nH]2)n1/N=C/C(Br)=C/c1ccccc1	0	5	17*	6	.	-14
CN(C)c1ccc(/C=C/C(=O)c2ccc(O)cc2)cc1	0	.	12*	1	.	.
COc1cccc(Nc2ncccc2C(=O)NCc2ccccc2)c1	1	68*	-3	0	12	14
c1ccc(CSc2ncnc3c2cnn3Cc2ccccc2)cc1	-1	-3	-3	0	67*	16
Cc1ccccc1C(=O)Nc1cc(S(=O)(=O)N2CCCCC2)ccc1N1CCN(C)CC1	-1	-23	-7	28	-8	13
Cc1cc(Cl)ccc1OC(C)C(=O)Nc1ccc(S(=O)(=O)N2CCOCC2)cc1 (stereo not drawn)	0	.	4	1	.	.
CCOc1cc(C2c3c(oc4cc(C)c(Cl)cc4c3=O)C(=O)N2Cc2ccco2)ccc1O (stereo not drawn)	0	-10	4	0	16	96*
C=CCn1c(SCc2c(C)noc2C)nc2sc3c(c2c1=O)CCCCC3	0	-2	1	15	8	58
Cc1cn(C2CCCCC2)c(=O)[nH]c1=O	0	.	2	1	.	.
O=C(NC(=S)Nc1ccc(N2CCOCC2)cc1)c1cccc(Cl)c1Cl	0	.	1	0	.	.
COCCCNC(=O)/C(C#N)=C/c1cccc(NC(=O)c2ccccc2Cl)c1	0	2	9	-1	1	-22
CCN(CC)c1nc(OCCNC(=O)Nc2ccccc2)nc(N(CC)CC)n1	0	-18	-21	4	56	90*
O=C(Nc1nnc(C2CC2)o1)c1ccc(S(=O)(=O)N2CCCc3ccccc32)cc1	0	8	-10	-24	63*	.
Cc1c(-c2ccccc2)oc2c(C(=O)N3CCN(c4ccccc4F)CC3)cccc2c1=O	0	-3	-2	0	16	71*
